From PubChem
Most compounds without a hit are left out; they make up all but 1.9% or so of the library.
ADAM10 inh – human ADAM10 inhibitors, primary screen, biochemical, QFRET, HTS | AID 720582, 2013 | recombinant ADAM10, EDANS/DABCYL FRET peptide cleavage, 3 h | Disintegrin and metalloproteinase domain-containing protein 10 (Homo sapiens), O14672 | inhibition, % at 7 µM | 370,000 tested, 0.62% active;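 active = inhibition above a per-campaign cutoff equal to the mean of compounds falling between control-based bounds plus 3 SD, cut at about 20% in these data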;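 also: 0% = DMSO wells while the 100% control is not disclosed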
Target sequence (O14672 214-748 limits assumed): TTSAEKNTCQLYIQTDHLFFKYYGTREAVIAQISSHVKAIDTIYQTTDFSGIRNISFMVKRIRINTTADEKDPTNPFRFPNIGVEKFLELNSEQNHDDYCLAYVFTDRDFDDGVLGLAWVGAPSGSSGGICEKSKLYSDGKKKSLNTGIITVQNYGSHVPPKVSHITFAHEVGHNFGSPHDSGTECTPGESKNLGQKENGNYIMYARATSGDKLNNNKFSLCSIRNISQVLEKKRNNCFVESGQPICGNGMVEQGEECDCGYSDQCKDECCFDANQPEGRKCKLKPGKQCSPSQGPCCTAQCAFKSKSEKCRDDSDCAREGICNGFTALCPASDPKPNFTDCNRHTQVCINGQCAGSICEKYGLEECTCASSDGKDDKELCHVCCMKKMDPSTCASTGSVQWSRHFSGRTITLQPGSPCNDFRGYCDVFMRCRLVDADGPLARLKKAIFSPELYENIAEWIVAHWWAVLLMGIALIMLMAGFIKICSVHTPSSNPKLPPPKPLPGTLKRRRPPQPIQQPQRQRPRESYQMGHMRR
SENP1 inh – human SENP1 catalytic domain inhibitors, primary screen, biochemical, FRET, uHTS. 360,000 tested, 0.21% active. Sentrin-specific protease 1 (Homo sapiens), Q9P0U3. AID 624204, 2012. inhibition, % at 10 µM. recombinant SENP1 catalytic domain, CyPet-SUMO1-YPet FRET cleavage;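 active = inhibition at least 30% at 10 µM, raw YFP signal under a set limit, fluorescence ratio 0.5 to 1.5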;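 also: 0% = enzyme with DMSO and 100% = no enzyme wells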
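Assay system – human recombinant His6-tagged SENP1 catalytic domain enzyme · Input – SENP1 enzyme, 20 pM final · Buffer or medium – Tris pH 8 buffer plus EDTA, NaCl, BME, BSA, NP40, catalase · Schedule – 50 min reaction at room temperature · Technique – FRET read of cyan and yellow fluorescence · Control set – no-enzyme wells low, DMSO-plus-enzyme wells high control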
FAS TE block – FAS thioesterase domain inhibitors, primary screen, biochemical, fluorescence intensity, uHTS; 360,000 tested, 0.67% active; inhibition, % at 15 µM; Fatty acid synthase (Homo sapiens), P49327; AID 602261, 2012; recombinant FAS-TE, OMFH fluorogenic substrate, fluorescence endpoint;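 active = compounds whose normalised, plate-corrected inhibition of enzyme fluorescence in the single-dose primary screen is 50% or more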;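 also: 0% = DMSO with enzyme and 100% = substrate without enzyme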
ADAM17 inh – ADAM17 inhibitors, primary screen, biochemical, QFRET | recombinant ADAM17, EDANS/DABCYL FRET peptide cleavage | inhibition, % at 6.95 µM | 370,000 tested, 0.83% active;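 active = inhibition above the mean of compounds lying between control limits plus 3 SD, set per campaign, cut at about 8.5% in these data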;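 also: 0% = DMSO-only wells as the low control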
FAS-TE inh conf – FAS thioesterase domain inhibitors, confirmation, biochemical, fluorescence intensity, single concentration. shares compounds with FAS TE block. recombinant FAS-TE, OMFH fluorogenic substrate. inhibition, % at 15 µM. 2,300 tested, 45% active;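 active = compounds inhibiting the enzyme by at least 50% at 15 µM in any one of the replicates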;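 also: 0% = enzyme with DMSO only and 100% = wells lacking enzyme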
Active calls of the source: *; i = inactive; nt = not tested or not shown.

SMILES | ADAM10 inh | SENP1 inh | FAS TE block | ADAM17 inh | FAS-TE inh conf
O=C(Nc1cccc(S(=O)(=O)NC2=NCCCCC2)c1)c1cc(-c2ccc(Cl)cc2)nc2ccccc12 | -6 | 2 | 57* | -7 | 27
Cc1ccc(S(=O)(=O)/C(C#N)=C/c2c(N3CCCCC3)nc3ccccn3c2=O)cc1 | -4 | -33 | 62* | -3 | 36
O=C(NNc1nc(-c2ccccc2)c2cc(Br)ccc2n1)c1ccc(S(=O)(=O)N2CCCCC2)cc1 | 4 | 5 | 74* | -2 | 21
C[C@H]1CCCCO[C@@H](CN(C)S(=O)(=O)c2ccc(F)cc2)[C@@H](C)CN([C@@H](C)CO)C(=O)c2cc(NC(=O)Nc3ccc4c(c3)OCO4)ccc2O1 | 4 | 0 | 9 | -1 | nt
O=S1(=O)c2c(cccc2N2CC[C@@H](O)C2)O[C@H]2CCN1C2 | -2 | nt | nt | -4 | nt
CC1(C(=O)Nc2ccc(Cl)c(C(F)(F)F)c2)Cc2c(-c3ccccc3)ccnc2O1 (configuration not stated) | -4 | 1 | 10 | -4 | nt
COc1ccc(C(=O)COC(=O)C(CCSC)NC(=O)COc2ccccc2)cc1 (configuration not stated) | 0 | 0 | 64* | 0 | 14
O=C(O)CCCNc1c(C(=O)Nc2ccc(Cl)cc2)cc([N+](=O)[O-])cc1[N+](=O)[O-] | 12 | 4 | 74* | 6 | 81*
Cc1ccc(S(=O)(=O)N(C)c2c(C)ccc(S(=O)(=O)N3CCN(C=O)CC3)c2C)cc1 | 9 | 1 | 2 | 3 | nt
CC(=NNC(=S)N(Cc1ccccn1)Cc1ccccn1)c1cnccn1 | -15 | 0 | -2 | -7 | nt
N#CC1CCN(C(=O)c2ccc3c(Cl)c4c(nc3c2)CCCC4)CC1 | -3 | 2 | 78* | -5 | 86*
CCOCCCn1c(=NC(=O)c2cccs2)c(C#N)cc2c(=O)n3cccc(C)c3nc21 | i | -38 | 55* | -308 | 10
CCc1ccc(C(=O)COC(=O)c2cc([N+](=O)[O-])ccc2NCCO)cc1 | 5 | 0 | 84* | 7 | 73*
Cc1ccc(-n2c(SCc3cccc4ccccc34)nnc2-c2ccccn2)cc1 | 19 | nt | nt | 6 | nt
C/C(CC(=O)Nc1ccc(Cl)cc1C(F)(F)F)=N\NC(=O)c1cccs1 | 5 | -5 | -3 | 2 | nt
O=C(NC1CCCCC1)C1CC(=O)N(c2cccc([N+](=O)[O-])c2)C1 (configuration not stated) | -2 | -1 | 80* | -1 | 84*
CC(=O)OCCCNc1cc(SCc2ccco2)c2nonc2c1[N+](=O)[O-] | 13 | -11 | 19 | 4 | nt
O=C(COCc1ccncc1)N1CCN(c2ccc(F)cc2Cl)CC1 | 5 | nt | nt | -1 | nt
O=C(NC(=S)Nc1ccc2c(c1)OCCO2)c1cccc(Br)c1 | 16 | 0 | 27 | 4 | nt
CCCCCC1CC(CC(=O)Nc2ccc([N+](=O)[O-])cc2)C(=O)O1 (configuration not stated) | 17 | 1 | 54* | 8 | 57*
O=C(COC(=O)c1ccc(Cl)c([N+](=O)[O-])c1)NC1CCCC1 | -5 | 0 | 74* | 1 | 65*
CCn1c2ccccc2c2cc(C=NNC(=O)CSc3nc4ccccc4c(=O)n3-c3ccccc3)ccc21 | -8 | nt | nt | -1 | nt
FC(F)(F)c1ccccc1CN1CCCc2nc(-c3ccc(Br)cc3)ccc21 | -60 | nt | nt | -16 | nt
